High-throughput results: PubChem, Johns Hopkins Ion Channel Center
MrgX1 antagonist: antagonists of human MrgX1 receptor, primary screen, HEK293 cells, Fluo-4 calcium flux; BAM8-22 antagonism; active compounds read low; B-score at 10 µM; 310,000 compounds, 1.3% hits;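 active means calcium-response B-score plate-corrected more than 3 library SD below zero, starting fluorescence within 5 deviations, no agonist response on first addition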;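 further: peak minus trough fluorescence over baseline after final BAM8-22 challenge near maximal dose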
Target sequence (Q96LB2 whole entry, looked up): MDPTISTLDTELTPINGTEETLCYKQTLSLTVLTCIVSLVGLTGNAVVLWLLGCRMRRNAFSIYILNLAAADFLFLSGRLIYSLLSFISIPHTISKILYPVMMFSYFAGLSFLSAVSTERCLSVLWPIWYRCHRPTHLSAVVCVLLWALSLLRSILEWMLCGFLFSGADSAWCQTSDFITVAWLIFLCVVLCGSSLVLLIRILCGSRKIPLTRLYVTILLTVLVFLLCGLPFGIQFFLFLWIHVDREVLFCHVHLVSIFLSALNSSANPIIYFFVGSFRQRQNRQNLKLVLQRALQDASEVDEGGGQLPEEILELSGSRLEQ
RGS4 pot: RGS4 potentiators or activators, primary screen, cell-based, HEK293 M3R inducible RGS4, calcium flux; B-score at 10 µM; carbachol calcium flux Fluo4; active compounds read low; 310,000 compounds, 0.92% hits; AID 463111, 2010;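 active means B-score of the integrated calcium signal more than 4 SD below the library mean, with starting fluorescence not abnormally high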;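 further: negative B-score means reduced calcium response which marks RGS4 activation or potentiation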
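System – HEK293 FlpIn-TREx cells, stable M3R, doxycycline-inducible RGS4 · Reagent – ECmax carbachol challenge · Times – compound preincubation 20 min at room temperature before agonist · Technique – Fluo4 fluorescence kinetic imaging of calcium · Measure – B score of integrated Fluo4 ratio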
MrgX1 agonist: agonists of human MrgX1 receptor, primary screen, HEK293 cells, Fluo-4 calcium flux; 310,000 compounds, 0.44% hits; Mas-related G-protein coupled receptor member X1 (Homo sapiens), Q96LB2; B-score at 10 µM; Fluo-4 calcium fluorescence, agonist mode; active compounds read high; AID 588627, 2011;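 active means calcium response B-score plate-corrected fluorescence ratio at least 3 library SD, with starting fluorescence B-score inside 5 SD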
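times = overnight plating, then 30 min 37 °C plus 30 min room-temperature dye loading | assay system = stable human MrgX1 HEK293 cell line | input = fifteen thousand cells per well | signal = kinetic calcium dye fluorescence, Fluo-4 NW | dosing = compound delivered in addition one of three | read-out = B-scored fluorescence response ratio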
RGS4 inh: RGS4 inhibitors, primary screen, cell-based, HEK293 M3R inducible RGS4, calcium flux | Regulator of G-protein signaling 4 (Homo sapiens), P49798 | Fluo-4 calcium flux; active compounds read high; triggered by carbachol at its EC20 | B-score at 10 µM | 310,000 compounds, 0.45% hits;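 active means B-score, a plate-corrected calcium signal, over three deviations above library mean, with baseline fluorescence within five deviations of library mean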;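 further: RGS4 expression induced by doxycycline in cells with stable M3 receptor; B-score is computed from the integrated fluorescence ratio over baseline after carbachol; higher B-score means a larger calcium signal and so more RGS4 inhibition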
Target sequence (P49798 whole entry, looked up): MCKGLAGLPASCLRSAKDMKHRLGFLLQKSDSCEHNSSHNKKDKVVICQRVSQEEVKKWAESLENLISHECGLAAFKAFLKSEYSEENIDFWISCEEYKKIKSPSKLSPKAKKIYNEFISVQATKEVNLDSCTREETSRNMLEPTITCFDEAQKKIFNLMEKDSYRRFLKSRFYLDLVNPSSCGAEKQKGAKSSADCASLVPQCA
MrgX1 allo act: positive allosteric modulators of MrgX1, primary screen, HEK293 cells, Fluo-4 calcium flux | Mas-related G-protein coupled receptor member X1 (Homo sapiens), Q96LB2 | 310,000 compounds, 0.63% hits | B-score at 10 µM | FDSS; active compounds read high;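 active means plate-corrected calcium response at least 3 library SD above typical, normal starting fluorescence, not activating the receptor alone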;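 further: compound read alongside a low EC10 to EC30 dose of BAM8-22 agonist; peak minus trough fluorescence over baseline measured at the second addition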
MrgX1 ant reconf: MrgX1 receptor antagonists, duplicate retest, confirmation, HEK293 cells, Fluo-4 calcium flux; shares compounds with MrgX1 antagonist; BAM8-22 calcium flux; active compounds read low; remaining BAM8-22 calcium response % of control (active compounds read low), % at 10 µM; 2,300 compounds, 19% hits;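 active means remaining agonist calcium response no higher than 100% minus 3 SD of agonist-only control wells, with starting fluorescence near control levels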;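 further: agonist BAM8-22 given at a near maximal EC90 to ECmax level; peak minus minimum fluorescence divided by baseline after agonist addition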
HEK293 Ca flux: nonspecific calcium signal in parental HEK293, confirmation, counter-screen for MrgX1 antagonist project, parental HEK293 cells, Fluo-4 calcium flux; shares compounds with MrgX1 antagonist; Fluo-4 calcium fluorescence, FDSS; fluorescence ratio F(max-min)/F0 at 10 µM; 4,000 compounds, 2% hits; AID 624111, 2012;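 active means duplicate-averaged calcium fluorescence ratio at least three times the standard deviation of buffer wells, a nonspecific response in parental cells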
HEK293 Ca counter: calcium response in parental HEK293 cells, primary screen, counter-screen for MrgX1 allosteric activator project, cell-based, Fluo-4 calcium flux, duplicate. shares compounds with MrgX1 antagonist. Fluo-4 fluorescence ratio; active compounds read high. fluorescence ratio F(max-min)/F0 at 10 µM. 4,000 compounds, 0.4% hits;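 active means calcium fluorescence ratio, averaged over duplicates, at least 3 SD of the buffer-well ratio, meaning a nonspecific response in receptor-free cells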;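 further: untransfected parental HEK293 lacking MrgX1 used as counterscreen for MrgX1 allosteric activators; fluorescence change taken during the second addition on a kinetic imager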
HEK293 Ca cntr2: calcium response in parental HEK293 cells, primary screen, counter-screen for MrgX1 agonist project, cell-based, Fluo-4 calcium flux, duplicate, agonist mode | shares compounds with MrgX1 antagonist | Fluo-4 calcium fluorescence (FDSS); active compounds read high | fluorescence ratio F(max-min)/F0 at 10 µM | 4,000 compounds, 8.7% hits;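 active means calcium fluorescence ratio at least three times the spread of buffer wells, meaning a non-specific response in parental cells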
* = called active by the depositor. Sampled rows, rich in hits. Any-hit rate of the full collection: about 3.5%.

How did Cn1c(CCNC(=O)c2cc(COc3ccc(F)c(F)c3)on2)nc2ccccc21 do in these assays?
MrgX1 antagonist: inactive; RGS4 pot: inactive; MrgX1 agonist: inactive; RGS4 inh: inactive; MrgX1 allo act: inactive

What do the screens show for `Cc1cc(C)c(C(N)=O)c(NC(=O)Nc2ccccc2Cl)n1`?
MrgX1 antagonist: -4.6*; RGS4 pot: inactive; MrgX1 agonist: inactive; RGS4 inh: inactive; MrgX1 allo act: inactive; MrgX1 ant reconf: inactive; HEK293 Ca flux: inactive; HEK293 Ca counter: inactive; HEK293 Ca cntr2: inactive

Results for CCc1ccc(C(=O)COC(=O)CNC(=O)c2cccs2)cc1 ?
MrgX1 antagonist: -6.2*; RGS4 pot: inactive; MrgX1 agonist: inactive; RGS4 inh: inactive; MrgX1 allo act: inactive; MrgX1 ant reconf: inactive; HEK293 Ca flux: inactive; HEK293 Ca counter: inactive; HEK293 Ca cntr2: inactive

Results for CCCN(CCC)CCNC(=O)CN1C(=O)COc2ccc(S(=O)(=O)N3CCOCC3)cc21 ?
MrgX1 antagonist: inactive; RGS4 pot: inactive; MrgX1 agonist: inactive; RGS4 inh: inactive; MrgX1 allo act: inactive

How did Cc1cc(C)c(C(=O)OCC(=O)Nc2cccc(S(=O)(=O)N3CCCCC3)c2)c(C)c1 do in these assays?
MrgX1 antagonist: -11*; RGS4 pot: inactive; MrgX1 agonist: inactive; RGS4 inh: inactive; MrgX1 allo act: inactive; MrgX1 ant reconf: inactive; HEK293 Ca flux: inactive; HEK293 Ca counter: inactive; HEK293 Ca cntr2: inactive

What do the screens show for `CC(C)(C)c1ccc(Oc2ccc(NC(=O)C3CC=CCC3C(=O)O)cc2)cc1` (stereo unspecified)?
MrgX1 antagonist: -9*; RGS4 pot: inactive; MrgX1 agonist: inactive; RGS4 inh: inactive; MrgX1 allo act: inactive; MrgX1 ant reconf: inactive; HEK293 Ca flux: inactive; HEK293 Ca counter: inactive; HEK293 Ca cntr2: inactive

How did CCOc1ccccc1NC(=O)c1cc(C(=O)c2cc(Br)ccc2O)coc1=N do in these assays?
MrgX1 antagonist: inactive; RGS4 pot: inactive; MrgX1 agonist: inactive; RGS4 inh: inactive; MrgX1 allo act: inactive

How did COc1ccc(NS(=O)(=O)NC(=O)c2cn(C)c3ccccc23)cc1 do in these assays?
MrgX1 antagonist: inactive; RGS4 pot: inactive; MrgX1 agonist: inactive; RGS4 inh: inactive; MrgX1 allo act: inactive

Results for Cc1ccc(Nc2cc(C)c3c(O)cccc3n2)cc1C ?
MrgX1 antagonist: inactive; RGS4 pot: inactive; MrgX1 agonist: inactive; RGS4 inh: inactive; MrgX1 allo act: inactive

Results for COc1cc(C2C(C#N)=C(N)Oc3cc(O)ccc32)cc(OC)c1OC (stereo unspecified) ?
MrgX1 antagonist: inactive; RGS4 pot: inactive; MrgX1 agonist: inactive; RGS4 inh: inactive; MrgX1 allo act: inactive

Results for CC1Cc2ccccc2N1C(=O)CSc1nc2ccccc2n1CC(=O)N1CCOCC1 (stereo unspecified) ?
MrgX1 antagonist: -4.6*; RGS4 pot: inactive; MrgX1 agonist: inactive; RGS4 inh: inactive; MrgX1 allo act: inactive; MrgX1 ant reconf: inactive; HEK293 Ca flux: inactive; HEK293 Ca counter: inactive; HEK293 Ca cntr2: inactive

Results for Cn1nc(C(F)(F)F)c(-c2ccc(Br)cc2)c1NC(=O)c1cccnc1 ?
MrgX1 antagonist: inactive; RGS4 pot: inactive; MrgX1 agonist: inactive; RGS4 inh: inactive; MrgX1 allo act: inactive

How did COc1ccc2[nH]c(=O)c(CN(Cc3ccccc3)Cc3nnnn3CC3CCCO3)cc2c1 (stereo unspecified) do in these assays?
MrgX1 antagonist: inactive; RGS4 pot: inactive; MrgX1 agonist: inactive; RGS4 inh: inactive; MrgX1 allo act: inactive

What do the screens show for `CCOC(=O)C1=C(N)N(c2cc(S(=O)(=O)N3CCOCC3)ccc2Cl)C(=O)C1`?
MrgX1 antagonist: inactive; RGS4 pot: inactive; MrgX1 agonist: inactive; RGS4 inh: inactive; MrgX1 allo act: inactive

What do the screens show for `COc1ccc(Nc2nc(C)nc3c2oc2ccccc23)c(OC)c1`?
MrgX1 antagonist: inactive; RGS4 pot: inactive; MrgX1 agonist: inactive; RGS4 inh: inactive; MrgX1 allo act: inactive

Results for CC(C)Oc1ccc(C(CCN)C2CCCCC2)cc1 (stereo unspecified) ?
MrgX1 antagonist: -4.7*; RGS4 pot: inactive; MrgX1 agonist: inactive; RGS4 inh: inactive; MrgX1 allo act: inactive; MrgX1 ant reconf: inactive; HEK293 Ca flux: inactive; HEK293 Ca counter: inactive; HEK293 Ca cntr2: inactive

What do the screens show for `Cc1onc(-c2c(Cl)cccc2Cl)c1C(=O)N1CCOCC1`?
MrgX1 antagonist: inactive; RGS4 pot: inactive; MrgX1 agonist: inactive; RGS4 inh: inactive; MrgX1 allo act: inactive

How did CC(C)C(NS(=O)(=O)c1cccs1)C(=O)NCc1ccc2c(c1)OCO2 (stereo unspecified) do in these assays?
MrgX1 antagonist: -4.6*; RGS4 pot: inactive; MrgX1 agonist: inactive; RGS4 inh: inactive; MrgX1 allo act: inactive; MrgX1 ant reconf: inactive; HEK293 Ca flux: inactive; HEK293 Ca counter: inactive; HEK293 Ca cntr2: inactive

Results for CC(C)NC(C(=O)Nc1cc(Cl)cc(Cl)c1)c1ccccc1 (stereo unspecified) ?
MrgX1 antagonist: inactive; RGS4 pot: inactive; MrgX1 agonist: inactive; RGS4 inh: inactive; MrgX1 allo act: inactive

How did CCOC(=O)Nc1ccc2c(CN3C(=O)NC(CC)(CC)C3=O)cc(=O)oc2c1 do in these assays?
MrgX1 antagonist: -4.7*; RGS4 pot: inactive; MrgX1 agonist: inactive; RGS4 inh: inactive; MrgX1 allo act: inactive; MrgX1 ant reconf: 81%*; HEK293 Ca flux: inactive; HEK293 Ca counter: inactive; HEK293 Ca cntr2: inactive
